From publication PMC3313004 (Molecular Microbiology, 2012)

What was measured:
TcdBHIST [1] = target: T1, TcdBHIST (Clostridioides difficile, UniProt P18177); assay: In vitro TcdB autoprocessing assay; assay type: biochemical, Clostridium difficile 10463
TcdBHV [2] = assay: In vitro TcdB autoprocessing assay; assay type: biochemical, Clostridium difficile BI17
TcdBHV [3] = assay: AWP19 probe labeling of TcdB; assay type: biochemical, Clostridium difficile BI17; conditions: 1 h IP6, then AWP19 in 10-fold molar excess
TcdBHIST [4] = target: T1, TcdBHIST; assay: AWP19 probe labeling of TcdB; assay type: biochemical, Clostridium difficile 10463; conditions: 1 h IP6, then AWP19 in 10-fold molar excess
TcdBHIST [5] = target: T1, TcdBHIST
[6] = test system: TcdBHIST treated CHO-K1 cells; assay: Inactivation of TcdB in cell culture; assay type: cell-based; conditions: TcdBHIST pre-incubated with 100 µM inhibitor; 24 hrs
In short: (§1)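 CHO-K1 cells were seeded at 1–2 × 10^4 cells/well in F12-K medium with 10% FBS. Toxin at 0.037, 0.37 or 3.7 pM was preincubated for 30 min in F12-K medium with 100 µM of the CPD inhibitor Ac-GSL-AOMK, then added to wells in triplicate. Cells were kept 24 h at 37°C, 6% CO₂, and viability was read by CCK-8.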

TcdBHV [7] = assay: In vitro inhibition of IP6-induced processing with Ac-GSL-AOMK; assay type: biochemical, Clostridium difficile BI17
[8] = test system: TcdBHV treated CHO-K1 cells; assay: Inactivation of TcdB in cell culture; assay type: cell-based; conditions: TcdBHV pre-incubated with 100 µM inhibitor; 24 hrs
In short: as §1

[9] = up to 100 µM inhibitor, 25 µM IP6, 3 independent experiments

T1 sequence (P18177 whole entry): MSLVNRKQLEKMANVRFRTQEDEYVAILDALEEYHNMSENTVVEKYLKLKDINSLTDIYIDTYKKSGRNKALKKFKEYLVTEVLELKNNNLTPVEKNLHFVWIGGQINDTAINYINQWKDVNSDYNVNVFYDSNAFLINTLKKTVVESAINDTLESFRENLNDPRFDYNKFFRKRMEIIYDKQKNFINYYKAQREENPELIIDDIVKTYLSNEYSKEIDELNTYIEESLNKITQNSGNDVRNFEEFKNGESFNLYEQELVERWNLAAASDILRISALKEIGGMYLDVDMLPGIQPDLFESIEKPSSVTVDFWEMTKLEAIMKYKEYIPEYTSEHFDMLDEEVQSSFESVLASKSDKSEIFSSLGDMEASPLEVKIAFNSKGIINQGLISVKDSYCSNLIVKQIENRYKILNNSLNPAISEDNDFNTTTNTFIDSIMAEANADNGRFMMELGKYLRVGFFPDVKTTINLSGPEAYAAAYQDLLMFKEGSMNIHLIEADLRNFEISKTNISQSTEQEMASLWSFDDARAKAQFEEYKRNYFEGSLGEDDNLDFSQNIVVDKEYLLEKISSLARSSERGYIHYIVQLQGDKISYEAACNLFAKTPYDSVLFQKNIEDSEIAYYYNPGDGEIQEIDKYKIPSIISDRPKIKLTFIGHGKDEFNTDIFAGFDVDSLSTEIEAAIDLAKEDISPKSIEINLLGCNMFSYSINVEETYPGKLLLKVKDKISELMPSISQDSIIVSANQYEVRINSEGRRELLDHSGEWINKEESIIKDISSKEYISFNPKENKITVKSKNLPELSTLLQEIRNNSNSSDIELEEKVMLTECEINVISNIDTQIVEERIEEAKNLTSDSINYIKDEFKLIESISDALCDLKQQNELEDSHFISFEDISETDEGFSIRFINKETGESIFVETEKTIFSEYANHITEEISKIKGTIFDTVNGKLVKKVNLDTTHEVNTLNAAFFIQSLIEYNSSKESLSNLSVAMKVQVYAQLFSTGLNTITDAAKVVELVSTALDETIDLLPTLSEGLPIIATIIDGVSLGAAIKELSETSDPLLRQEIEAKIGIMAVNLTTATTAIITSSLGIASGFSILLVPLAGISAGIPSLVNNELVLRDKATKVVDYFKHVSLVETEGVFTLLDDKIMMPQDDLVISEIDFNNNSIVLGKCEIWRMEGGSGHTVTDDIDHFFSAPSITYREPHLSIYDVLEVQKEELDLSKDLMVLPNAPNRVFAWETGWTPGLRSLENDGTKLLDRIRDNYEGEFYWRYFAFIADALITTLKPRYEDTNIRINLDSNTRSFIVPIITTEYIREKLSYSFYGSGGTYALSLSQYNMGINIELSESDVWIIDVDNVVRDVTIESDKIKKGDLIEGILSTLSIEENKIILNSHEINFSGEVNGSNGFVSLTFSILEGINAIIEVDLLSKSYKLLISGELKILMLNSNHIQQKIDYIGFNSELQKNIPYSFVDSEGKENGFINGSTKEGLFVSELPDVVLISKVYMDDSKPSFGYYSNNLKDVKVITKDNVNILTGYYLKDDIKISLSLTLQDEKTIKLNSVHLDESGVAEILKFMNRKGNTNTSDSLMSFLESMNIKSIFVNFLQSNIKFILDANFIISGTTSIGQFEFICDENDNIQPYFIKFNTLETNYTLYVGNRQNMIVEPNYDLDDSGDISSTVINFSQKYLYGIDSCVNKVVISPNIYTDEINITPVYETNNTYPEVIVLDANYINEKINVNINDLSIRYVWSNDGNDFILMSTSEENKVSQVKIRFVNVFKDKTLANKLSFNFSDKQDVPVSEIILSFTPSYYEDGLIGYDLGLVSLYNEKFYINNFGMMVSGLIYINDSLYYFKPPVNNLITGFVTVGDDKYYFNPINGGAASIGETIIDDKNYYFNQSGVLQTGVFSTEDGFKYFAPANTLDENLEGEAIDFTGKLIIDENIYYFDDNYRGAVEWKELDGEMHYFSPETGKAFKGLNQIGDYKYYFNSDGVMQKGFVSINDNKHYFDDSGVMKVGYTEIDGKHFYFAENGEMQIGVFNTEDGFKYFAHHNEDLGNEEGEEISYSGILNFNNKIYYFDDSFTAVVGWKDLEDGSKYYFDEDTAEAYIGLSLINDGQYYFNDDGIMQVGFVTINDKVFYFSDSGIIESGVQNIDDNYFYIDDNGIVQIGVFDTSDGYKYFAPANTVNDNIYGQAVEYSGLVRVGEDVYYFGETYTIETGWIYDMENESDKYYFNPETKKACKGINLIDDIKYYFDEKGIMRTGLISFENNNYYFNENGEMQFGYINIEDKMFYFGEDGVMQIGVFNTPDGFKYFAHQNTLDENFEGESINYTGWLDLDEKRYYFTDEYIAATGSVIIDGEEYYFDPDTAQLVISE

## O[C@@H](CS)[C@@H](O)CS (racemic) [DTT, Dithiothreitol]
TcdBHIST [1]; 5 mM DTT, 90 min time-course
  activation of processing: just slightly above the level of detection
TcdBHV [2]; 5 mM DTT in place of IP6
  time to maximum activation: approximately 1 h
TcdBHV [2]; 5 mM DTT in place of IP6, 90 min time-course
  time to activation of processing: ≤ 15 min

## O=P(O)(O)OC1C(OP(=O)(O)O)C(OP(=O)(O)O)C(OP(=O)(O)O)C(OP(=O)(O)O)C1OP(=O)(O)O (centres unmarked) [IP6, inositol hexakisphosphate]
TcdBHV [3]
  IP6 concentration at which AWP19-labeled toxin could be detected: 5 µM
TcdBHIST [4]
  IP6 concentration at which AWP19-labeled toxin could be detected: 5 µM
TcdBHIST [1]; 100 µM IP6
  time to half-maximal level of proteolysis: ≤ 2 min
TcdBHIST [1]; 100 µM IP6, up to 60 min
  maximal processing: under 60%
TcdBHV [2]; 100 µM IP6
  time to half-maximal level of proteolysis: ≤ 2 min
TcdBHV [2]; 100 µM IP6, within the first hour
  percent cleavage (autoprocessing): ~80%

## Ac-GSL-AOMK
TcdBHIST [5]; 25 µM IP6
  concentration at which inhibition of IP6-induced processing was detectable: around 12.5 µM
TcdBHIST [5]; no IP6 (data not shown)
  effect of inhibitor without IP6: no effect
TcdBHIST [5]; [9]
  percent of proteolysis blocked: ~100%
[6]
  protection of CHO cells from toxin: provided protection
TcdBHV [7]; 25 µM IP6
  concentration at which inhibition of IP6-induced processing was detectable: around 12.5 µM
TcdBHV [7]; no IP6 (data not shown)
  effect of inhibitor without IP6: no effect
TcdBHV [7]; [9]
  maximum percent inhibition of processing: around 60%
[8]
  protection of CHO cells from toxin: not as functional
